# According to ChEMBL document CHEMBL4428051, “Preclinical Activity of New [1,2]Oxazolo[5,4-e]isoindole Derivatives in Diffuse Malignant Peritoneal Mesothelioma” (J Med Chem, 2016):
# Activity calls are given as the source filed them. No cut-off for these calls is given here.
# Key:
# [1] = system: Panel NCI-60 (60 carcinoma cell lines); assay: Growth inhibition of human NCI60 cells at 10^-4 to 10^-8 M after 48 hrs by sulforhodamine B assay; type: functional, cell-based
# [2] = organism: Homo sapiens; assay: Cell cycle arrest in human STO cells assessed as decrease in cell levels at G1 phase at IC50 after 48 to 72 hrs by propidium iodide staining-based flow cytometric method; type: functional
# Procedure, shortened: (§1)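 Cells exposed to drug or 1% (v/v) DMSO control for 48 and 72 h. Adherent and floating cells fixed in 70% EtOH, then stained 30 min at 4 °C with propidium iodide 50 μg/mL, RNase and 0.05% Nonidet-P40 in PBS. Flow cytometry read ≥30000 events; G1, S and G2/M percentages fitted with the Modfit model; mean of three independent experiments.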
# [3] = organism: Homo sapiens; assay: Cell cycle arrest in human MP4 cells assessed as accumulation at G2/M phase at IC50 after 48 to 72 hrs by propidium iodide staining-based flow cytometric method; type: functional; procedure, shortened: as §1
# [4] = target: T1, Tubulin (Sus scrofa) (UniProt P02554+P02550); assay: Inhibition of GTP-induced porcine tubulin polymerization at 10 uM measured every minute up to 60 mins relative to control; type: protein assay
# Procedure, shortened: (§2)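 Test agent or taxol/vinorelbine was added at 10 μmol/L. Polymerization was started at 37 °C and followed by absorbance at 340 nm every minute up to 60 min.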
# [5] = target: T2, Tubulin (Homo sapiens) (UniProt P68371+Q9H4B7+P0DPH7+P68366+Q13509+Q71U36+P04350+Q3ZCM7+P07437+P68363+Q9BQE3+Q6PEY2+Q13885+Q9BVA1+Q9BUF5); assay: Inhibition of tubulin polymerization in human STO cells at 2 nM after 24 hrs by Western blot analysis relative to soluble fraction of tubulin; type: cell-based
# [6] = target: T2, Tubulin (Homo sapiens); assay: Inhibition of tubulin polymerization in human MP4 cells at 10 nM after 24 hrs by Western blot analysis relative to soluble fraction of tubulin; type: cell-based
# [7] = organism: Homo sapiens; assay: Cell cycle arrest in human STO cells assessed as accumulation at G2/M phase at IC50 after 48 to 72 hrs by propidium iodide staining-based flow cytometric method; type: functional; procedure, shortened: as §1
# [8] = organism: Homo sapiens; assay: Cell cycle arrest in human MP4 cells assessed as decrease in cell levels at G1 phase at IC50 after 48 to 72 hrs by propidium iodide staining-based flow cytometric method; type: functional; procedure, shortened: as §1
# [9] = organism: Homo sapiens; assay: Cell cycle arrest in human STO cells assessed as decrease in cell levels at S phase at IC50 after 48 to 72 hrs by propidium iodide staining-based flow cytometric method; type: functional; procedure, shortened: as §1
# [10] = organism: Homo sapiens; assay: Cell cycle arrest in human MP4 cells assessed as decrease in cell levels at S phase at IC50 after 48 to 72 hrs by propidium iodide staining-based flow cytometric method; type: functional; procedure, shortened: as §1
# [11] = Cell cycle arrest in human STO cells assessed as mitotic cells at 2 nM after 72 hrs by MPM2 staining-based fluorescence microscopic analysis relative to control; type: functional
# [12] = Cell cycle arrest in human MP8 cells assessed as mitotic cells at 13 nM after 72 hrs by MPM2 staining-based fluorescence microscopic analysis relative to control; type: functional
# [13] = Induction of apoptosis in human STO cells assessed as increase in caspase-3 catalytic activity by measuring DEVD-pNA hydrolysis at IC80 after 72 hrs by spectrofluorometric method relative to control; type: functional
# Procedure, shortened: (§3)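 STO and MP4 cells were exposed 72 h to drug or to 1% (v/v) DMSO control, then washed, pelleted and lysed. Total protein was mixed with DEVD-pNA for 1 h at 37 °C. Hydrolysis was read fluorometrically, ex 380/em 460 nm, as relative fluorescence units. Mean of three independent experiments.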
# [14] = Growth inhibition of human STO cells after 72 hrs by MTS assay; type: functional
# Procedure, shortened: (§4)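 DMPM lines were kept in DMEM F12 with 10% heat-inactivated FBS at 37 °C, 5% CO₂. 4500 cells/well were plated 24 h, then exposed 72 h to 0.1−100 μM; vehicle was 0.01% DMSO. MTS read at OD 490 nm and expressed as % of DMSO-treated cells. Eight replicates per condition, ≥3 independent repeats. IC50 and IC80 were taken graphically from dose–response curves.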
# [15] = Growth inhibition of human MP4 cells after 72 hrs by MTS assay; type: functional; procedure, shortened: as §4
# [16] = Growth inhibition of human MP8 cells after 72 hrs by MTS assay; type: functional; conditions: MP8, 72 h; procedure, shortened: as §4
# [17] = system: WI-38; assay: Growth inhibition of human WI38 cells after 72 hrs by MTS assay; type: cell-based; conditions: WI-38, 72 h
# [18] = target: T2, Tubulin (Homo sapiens); assay: Inhibition of tubulin polymerization in human STO cells at IC50 after 24 hrs by Western blot analysis relative to soluble fraction of tubulin; type: cell-based
# [19] = target: T2, Tubulin (Homo sapiens); assay: Inhibition of tubulin polymerization in human MP4 cells at IC50 after 24 hrs by Western blot analysis relative to soluble fraction of tubulin; type: cell-based
# [20] = organism: Homo sapiens; assay: Cell cycle arrest in human STO cells assessed as accumulation at G2/M phase at IC50 to IC80 by propidium iodide staining-based flow cytometric method; type: functional; conditions: TDE = time-dependent effect; procedure, shortened: as §1
# [21] = organism: Homo sapiens; assay: Cell cycle arrest in human MP4 cells assessed as accumulation at G2/M phase at IC50 to IC80 by propidium iodide staining-based flow cytometric method; type: functional; conditions: TDE = time-dependent effect; procedure, shortened: as §1
# [22] = organism: Homo sapiens; assay: Cell cycle arrest in human STO cells assessed as decrease in cell levels at G1 phase at IC50 to IC80 after 48 to 72 hrs by propidium iodide staining-based flow cytometric method; type: functional; procedure, shortened: as §1
# [23] = organism: Homo sapiens; assay: Cell cycle arrest in human MP4 cells assessed as decrease in cell levels at G1 phase at IC50 to IC80 after 48 to 72 hrs by propidium iodide staining-based flow cytometric method; type: functional; procedure, shortened: as §1
# [24] = organism: Homo sapiens; assay: Cell cycle arrest in human STO cells assessed as decrease in cell levels at S phase at IC50 to IC80 after 48 to 72 hrs by propidium iodide staining-based flow cytometric method; type: functional; procedure, shortened: as §1
# [25] = organism: Homo sapiens; assay: Cell cycle arrest in human MP4 cells assessed as decrease in cell levels at S phase at IC50 to IC80 after 48 to 72 hrs by propidium iodide staining-based flow cytometric method; type: functional; procedure, shortened: as §1
# [26] = Cell cycle arrest in human STO cells assessed as mitotic cells at IC50 after 72 hrs by MPM2 staining-based fluorescence microscopic analysis relative to control; type: functional
# [27] = Cell cycle arrest in human MP8 cells assessed as mitotic cells at IC50 after 72 hrs by MPM2 staining-based fluorescence microscopic analysis relative to control; type: functional
# [28] = organism: Homo sapiens; assay: Induction of apoptosis in human STO cells assessed as increase in caspase-3 catalytic activity by measuring DEVD-pNA hydrolysis at IC50 to IC80 by spectrofluorometric method; type: functional, cell-based; conditions: TDE = time-dependent effect
# [29] = organism: Homo sapiens; assay: Induction of apoptosis in human MP4 cells assessed as increase in caspase-3 catalytic activity by measuring DEVD-pNA hydrolysis at IC50 to IC80 by spectrofluorometric method; type: functional, cell-based; conditions: TDE = time-dependent effect
# [30] = Induction of apoptosis in human MP4 cells assessed as increase in caspase-3 catalytic activity by measuring DEVD-pNA hydrolysis at IC80 after 72 hrs by spectrofluorometric method relative to control; type: functional; procedure, shortened: as §3
# [31] = Antitumor activity against human STO cells xenografted in athymic nude mouse assessed as tumor growth inhibition at 5 mg/kg, ip administrated every 7 days for 4 weeks starting from day 10 post tumor implantation relative to control; type: functional; conditions: read-out: TGI
# Procedure, shortened: (§5)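 Female nude mice, 6−8 weeks old, given 10⁷ exponentially growing STO cells s.c. in the right flank; 8 mice/group. Drug in 10% DMSO/90% saline, 5 mg/kg ip q7dx4 from day 10 after inoculum; controls got vehicle. Tumour diameters caliper-measured weekly, TV = d²×D/2, TVI% = 100 − (mean TV treated/mean TV control × 100). Ki67 staining on formalin-fixed paraffin sections of tumours after the last treatment.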
# [32] = system: Homo sapiens; assay: Antitumor activity against human STO cells xenografted in athymic nude mouse assessed as suppression of cell proliferation at 5 mg/kg, ip administrated every 7 days for 4 weeks starting from day 10 post tumor implantation measured post last dose by Ki67 immunohistochemical staining-based assay; type: functional, organism-based; procedure, shortened: as §5
# [33] = Toxicity in athymic nude mouse xenografted with human STO cells assessed as drug tolerance at 5 mg/kg, ip administrated every 7 days for 4 weeks starting from day 10 post tumor implantation; type: organism-based; conditions: in vivo
# Procedure, shortened: (§6)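 Female nude mice, 6−8 weeks old, with 10⁷ exponentially growing STO cells injected subcutaneously into the right flank. Eight mice per group, randomly assigned to vehicle control or treatment. Compound was given ip in 10% DMSO / 90% saline. Tumor diameters were measured weekly by caliper.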
# [34] = Toxicity in athymic nude mouse xenografted with human STO cells assessed as body weight loss at 5 mg/kg, ip administrated every 7 days for 4 weeks starting from day 10 post tumor implantation; type: organism-based; conditions: in vivo; procedure, shortened: as §6
# [35] = Toxicity in athymic nude mouse xenografted with human STO cells assessed as mortality at 5 mg/kg, ip administrated every 7 days for 4 weeks starting from day 10 post tumor implantation; type: organism-based; conditions: in vivo; procedure, shortened: as §6
# [36] = target: T1, Tubulin (Sus scrofa); assay: Induction of GTP-induced porcine tubulin polymerization at 10 uM measured every minute up to 60 mins relative to control; type: protein assay; procedure, shortened: as §2
# [37] = Cell cycle arrest in human STO cells assessed as mitotic cells at 1 nM after 72 hrs by MPM2 staining-based fluorescence microscopic analysis relative to control; type: functional
# [38] = Cell cycle arrest in human MP8 cells assessed as mitotic cells at 18 nM after 72 hrs by MPM2 staining-based fluorescence microscopic analysis relative to control; type: functional
# T1 sequence (P02550 whole entry, looked up): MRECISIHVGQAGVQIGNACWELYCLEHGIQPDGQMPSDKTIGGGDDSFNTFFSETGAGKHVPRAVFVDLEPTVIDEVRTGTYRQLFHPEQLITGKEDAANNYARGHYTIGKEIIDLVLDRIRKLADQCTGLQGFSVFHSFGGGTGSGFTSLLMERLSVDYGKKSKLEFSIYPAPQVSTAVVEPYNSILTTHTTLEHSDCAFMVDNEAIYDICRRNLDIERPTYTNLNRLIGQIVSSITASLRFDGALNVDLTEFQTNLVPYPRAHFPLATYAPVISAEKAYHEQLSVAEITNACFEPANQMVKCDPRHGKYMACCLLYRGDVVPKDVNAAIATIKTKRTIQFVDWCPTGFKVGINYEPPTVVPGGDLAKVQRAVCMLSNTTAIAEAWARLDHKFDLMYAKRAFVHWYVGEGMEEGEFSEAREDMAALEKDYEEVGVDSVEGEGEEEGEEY
# T1 sequence (P02554 whole entry, looked up): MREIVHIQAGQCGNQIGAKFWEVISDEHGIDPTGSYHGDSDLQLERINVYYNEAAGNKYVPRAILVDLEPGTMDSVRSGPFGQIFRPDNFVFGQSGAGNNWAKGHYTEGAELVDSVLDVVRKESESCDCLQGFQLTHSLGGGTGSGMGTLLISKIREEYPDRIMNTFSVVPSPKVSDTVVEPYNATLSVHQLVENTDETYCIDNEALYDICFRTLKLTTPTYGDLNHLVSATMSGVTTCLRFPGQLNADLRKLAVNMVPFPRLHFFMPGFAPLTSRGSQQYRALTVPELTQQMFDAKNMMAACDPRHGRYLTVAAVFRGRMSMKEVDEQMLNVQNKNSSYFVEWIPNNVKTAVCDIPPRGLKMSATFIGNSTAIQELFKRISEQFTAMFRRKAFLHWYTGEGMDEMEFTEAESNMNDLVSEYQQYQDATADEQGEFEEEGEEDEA
smiles,measurement,setting,value
COc1ccc(Cn2cc3c(c2-c2ccc(OC)cc2)CCc2cnoc2-3)cc1,growth inhibition (GI),[1],Active
CCC1=C[C@@H]2CN(C1)Cc1c([nH]c3ccccc13)[C@@](C(=O)OC)(c1cc3c(cc1OC)N(C)[C@H]1[C@@](O)(C(=O)OC)[C@H](OC(C)=O)[C@]4(CC)C=CCN5CC[C@]31[C@@H]54)C2 [VINORELBINE],Activity,[2],Active
same,Activity,[3],Active
same,inhibition,[4],Active
same,inhibition,[5],Active
same,inhibition,[6],Active
same,Activity,[7],Active
same,Activity,[8],Active
same,Activity,[9],Active
same,Activity,[10],Active
same,Activity,[11],30 - 50%
same,Activity,[12],30 - 50%
COc1ccc(Cn2cc3c(c2-c2ccc(O)cc2)CCc2cnoc2-3)cc1,growth inhibition (GI),[1],Active
COc1ccc(Cn2cc3c(c2-c2cc(OC)c(OC)c(OC)c2)CCc2cnoc2-3)cc1[N+](=O)[O-],growth inhibition (GI),[1],Active
COc1ccc(Cn2cc3c(c2-c2cc(OC)c(OC)c(OC)c2)CCc2cnoc2-3)cc1N,fold change (FC),[13],38.5
same,growth inhibition (GI),[1],Active
same,IC50,[14],70 nM
same,IC50,[15],160 nM
same,IC50,[16],130 nM
same,IC50,[17],> 100000 nM
same,inhibition,[18],Active
same,inhibition,[19],Active
same,inhibition,[4],Active
same,Activity,[20],Tde
same,Activity,[21],Tde
same,Activity,[22],Active
same,Activity,[23],Active
same,Activity,[24],Active
same,Activity,[25],Active
same,Activity,[26],30 - 50%
same,Activity,[27],30 - 50%
same,Activity,[28],Tde
same,Activity,[29],Tde
same,fold change (FC),[30],35
same,inhibition in vivo at 5 mg/kg,[31],59%
same,Activity,[32],Active
same,Activity,[33],Non-Toxic
same,Activity,[34],Non-Toxic
same,Activity,[35],Non-Toxic
COc1ccc(Cn2cc3c(c2-c2ccccc2)CCc2cnoc2-3)cc1N,growth inhibition (GI),[1],Active
COc1ccc(Cn2cc3c(c2-c2cc(OC)c(OC)c(OC)c2)CCc2cnoc2-3)cc1,growth inhibition (GI),[1],Active
COc1ccc(Cn2cc3c(c2-c2ccccc2)CCc2cnoc2-3)cc1,growth inhibition (GI),[1],Active
CC(=O)O[C@H]1C(=O)[C@@]2(C)[C@H]([C@H](OC(=O)c3ccccc3)[C@]3(O)C[C@H](OC(=O)[C@H](O)[C@@H](NC(=O)c4ccccc4)c4ccccc4)C(C)=C1C3(C)C)[C@]1(OC(C)=O)CO[C@@H]1C[C@@H]2O [PACLITAXEL],Activity,[2],Active
same,Activity,[3],Active
same,Activity,[36],Active
same,Activity,[7],Active
same,Activity,[8],Active
same,Activity,[9],Active
same,Activity,[10],Active
same,Activity,[37],30 - 50%
same,Activity,[38],30 - 50%
